Data taken from ChEMBL document CHEMBL2010791, “3-Phenyl-5-isothiazole carboxamides with potent mGluR1 antagonist activity” (Bioorg Med Chem Lett, 2012).
Active and inactive are the calls of the source. The calls are words filed in the database; no cut-off is given here.

Tests used:
[1] = molecular target: Metabotropic glutamate receptor 1 (Homo sapiens, UniProt Q13255); assay: Allosteric antagonist activity at human recombinant mGluR1 expressed in AV12 cells assessed as intracellular calcium concentration using Fluo-3 dye by FLIPR assay; type: functional, cell-based
Sequence of Metabotropic glutamate receptor 1 (Homo sapiens, UniProt Q13255) (Q13255 whole entry): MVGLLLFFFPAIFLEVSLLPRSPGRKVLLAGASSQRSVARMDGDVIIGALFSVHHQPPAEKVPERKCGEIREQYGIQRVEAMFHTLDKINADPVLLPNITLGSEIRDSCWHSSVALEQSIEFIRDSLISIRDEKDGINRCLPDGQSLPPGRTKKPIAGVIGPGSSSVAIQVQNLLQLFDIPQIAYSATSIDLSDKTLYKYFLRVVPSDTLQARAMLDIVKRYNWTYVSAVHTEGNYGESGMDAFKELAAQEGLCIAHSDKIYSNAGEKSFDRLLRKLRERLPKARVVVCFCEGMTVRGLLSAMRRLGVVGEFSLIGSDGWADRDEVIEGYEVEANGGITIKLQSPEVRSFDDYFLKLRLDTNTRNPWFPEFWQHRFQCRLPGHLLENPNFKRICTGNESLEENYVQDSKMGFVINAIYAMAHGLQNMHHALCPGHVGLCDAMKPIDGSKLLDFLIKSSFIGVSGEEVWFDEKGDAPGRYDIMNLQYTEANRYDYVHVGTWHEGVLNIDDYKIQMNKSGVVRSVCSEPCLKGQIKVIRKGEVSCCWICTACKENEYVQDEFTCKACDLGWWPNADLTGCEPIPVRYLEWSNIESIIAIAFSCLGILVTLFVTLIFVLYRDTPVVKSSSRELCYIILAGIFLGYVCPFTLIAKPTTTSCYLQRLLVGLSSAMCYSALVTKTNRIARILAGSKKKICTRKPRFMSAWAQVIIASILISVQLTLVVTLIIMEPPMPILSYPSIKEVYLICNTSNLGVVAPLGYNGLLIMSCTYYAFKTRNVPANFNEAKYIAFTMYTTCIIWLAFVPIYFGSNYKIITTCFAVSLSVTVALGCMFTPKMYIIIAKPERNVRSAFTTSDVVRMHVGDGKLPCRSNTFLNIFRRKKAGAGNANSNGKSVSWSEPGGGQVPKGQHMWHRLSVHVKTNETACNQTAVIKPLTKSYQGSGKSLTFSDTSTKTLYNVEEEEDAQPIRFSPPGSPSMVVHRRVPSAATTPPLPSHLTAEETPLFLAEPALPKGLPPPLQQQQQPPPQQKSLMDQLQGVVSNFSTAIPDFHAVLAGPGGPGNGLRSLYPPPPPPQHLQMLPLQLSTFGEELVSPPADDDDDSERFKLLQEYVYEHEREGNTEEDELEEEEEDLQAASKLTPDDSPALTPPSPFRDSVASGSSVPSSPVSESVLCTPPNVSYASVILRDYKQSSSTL
How it was run: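 Intracellular calcium read with Fluo-3 on a 96-channel FLIPR; peak fluorescence to glutamate at its EC90 with and without compound. Inhibition expressed as percent of assay window (EC90 glutamate response minus buffer); IC50 from 4-parameter logistic fit.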

[2] = molecular target: Metabotropic glutamate receptor 5 (Homo sapiens, UniProt P41594); assay: Antagonist activity at human mGluR5; type: functional
Sequence of Metabotropic glutamate receptor 5 (P41594 whole entry): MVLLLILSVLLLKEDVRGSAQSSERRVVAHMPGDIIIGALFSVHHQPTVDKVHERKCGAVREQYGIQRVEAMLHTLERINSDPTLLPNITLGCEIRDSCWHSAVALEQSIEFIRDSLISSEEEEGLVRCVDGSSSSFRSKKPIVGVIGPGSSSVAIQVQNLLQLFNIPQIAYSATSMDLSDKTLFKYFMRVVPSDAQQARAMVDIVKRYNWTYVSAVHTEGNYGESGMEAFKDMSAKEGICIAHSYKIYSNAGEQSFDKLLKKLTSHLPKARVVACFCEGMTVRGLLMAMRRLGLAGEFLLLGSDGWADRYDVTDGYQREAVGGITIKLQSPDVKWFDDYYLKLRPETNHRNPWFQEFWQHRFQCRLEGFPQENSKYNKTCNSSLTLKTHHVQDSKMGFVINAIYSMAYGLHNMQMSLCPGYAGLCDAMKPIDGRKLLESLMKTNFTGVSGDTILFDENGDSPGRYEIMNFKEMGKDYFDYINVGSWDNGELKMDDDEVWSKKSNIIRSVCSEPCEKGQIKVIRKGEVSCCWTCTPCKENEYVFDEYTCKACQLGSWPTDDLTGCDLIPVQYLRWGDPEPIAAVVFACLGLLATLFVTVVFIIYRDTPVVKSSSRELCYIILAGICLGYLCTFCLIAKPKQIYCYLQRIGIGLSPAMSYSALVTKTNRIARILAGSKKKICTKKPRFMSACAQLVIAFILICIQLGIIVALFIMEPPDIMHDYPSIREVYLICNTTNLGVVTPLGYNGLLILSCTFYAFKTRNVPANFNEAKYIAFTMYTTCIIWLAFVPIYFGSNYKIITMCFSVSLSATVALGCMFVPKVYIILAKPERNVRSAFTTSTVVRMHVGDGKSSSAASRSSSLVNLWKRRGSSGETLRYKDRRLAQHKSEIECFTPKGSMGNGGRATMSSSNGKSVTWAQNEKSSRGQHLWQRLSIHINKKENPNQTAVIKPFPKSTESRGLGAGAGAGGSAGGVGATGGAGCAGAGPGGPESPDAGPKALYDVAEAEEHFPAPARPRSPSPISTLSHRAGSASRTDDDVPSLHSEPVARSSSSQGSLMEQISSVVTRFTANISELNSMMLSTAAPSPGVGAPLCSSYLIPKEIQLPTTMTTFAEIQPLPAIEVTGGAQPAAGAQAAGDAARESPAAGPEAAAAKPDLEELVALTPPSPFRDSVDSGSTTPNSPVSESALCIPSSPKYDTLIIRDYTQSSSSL

[3] = molecular target: Metabotropic glutamate receptor 3 (Homo sapiens) (UniProt Q14832); assay: Antagonist activity at mGluR3; type: functional
Sequence of Metabotropic glutamate receptor 3 (Homo sapiens) (Q14832 23-879 limits assumed): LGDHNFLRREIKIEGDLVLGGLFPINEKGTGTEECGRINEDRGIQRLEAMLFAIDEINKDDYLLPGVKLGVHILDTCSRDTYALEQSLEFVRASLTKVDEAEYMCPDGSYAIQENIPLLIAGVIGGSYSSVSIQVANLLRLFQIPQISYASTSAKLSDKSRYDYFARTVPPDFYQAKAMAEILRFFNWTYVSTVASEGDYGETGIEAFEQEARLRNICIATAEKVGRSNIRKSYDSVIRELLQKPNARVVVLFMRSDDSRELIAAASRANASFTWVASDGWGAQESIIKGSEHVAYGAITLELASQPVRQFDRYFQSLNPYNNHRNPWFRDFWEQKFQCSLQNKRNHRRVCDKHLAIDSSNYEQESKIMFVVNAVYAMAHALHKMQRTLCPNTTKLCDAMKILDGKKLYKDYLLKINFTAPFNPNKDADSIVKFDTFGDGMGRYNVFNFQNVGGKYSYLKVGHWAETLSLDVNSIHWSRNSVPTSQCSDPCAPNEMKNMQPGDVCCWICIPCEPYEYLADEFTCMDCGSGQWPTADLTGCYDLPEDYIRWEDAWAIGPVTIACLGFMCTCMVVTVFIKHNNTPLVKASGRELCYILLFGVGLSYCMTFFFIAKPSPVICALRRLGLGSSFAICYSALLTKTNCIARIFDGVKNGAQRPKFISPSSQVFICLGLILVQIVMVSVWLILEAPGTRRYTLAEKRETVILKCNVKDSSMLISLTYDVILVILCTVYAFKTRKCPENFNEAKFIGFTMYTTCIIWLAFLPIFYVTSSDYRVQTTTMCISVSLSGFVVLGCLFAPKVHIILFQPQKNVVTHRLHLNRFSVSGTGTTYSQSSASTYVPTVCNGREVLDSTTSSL

[4] = molecular target: Metabotropic glutamate receptor 8 (Homo sapiens) (UniProt O00222); assay: Antagonist activity at mGluR8; type: functional
[5] = molecular target: Metabotropic glutamate receptor 7 (Homo sapiens) (UniProt Q14831); assay: Antagonist activity at mGluR7; type: functional
Sequence of Metabotropic glutamate receptor 7 (Homo sapiens) (Q14831 whole entry): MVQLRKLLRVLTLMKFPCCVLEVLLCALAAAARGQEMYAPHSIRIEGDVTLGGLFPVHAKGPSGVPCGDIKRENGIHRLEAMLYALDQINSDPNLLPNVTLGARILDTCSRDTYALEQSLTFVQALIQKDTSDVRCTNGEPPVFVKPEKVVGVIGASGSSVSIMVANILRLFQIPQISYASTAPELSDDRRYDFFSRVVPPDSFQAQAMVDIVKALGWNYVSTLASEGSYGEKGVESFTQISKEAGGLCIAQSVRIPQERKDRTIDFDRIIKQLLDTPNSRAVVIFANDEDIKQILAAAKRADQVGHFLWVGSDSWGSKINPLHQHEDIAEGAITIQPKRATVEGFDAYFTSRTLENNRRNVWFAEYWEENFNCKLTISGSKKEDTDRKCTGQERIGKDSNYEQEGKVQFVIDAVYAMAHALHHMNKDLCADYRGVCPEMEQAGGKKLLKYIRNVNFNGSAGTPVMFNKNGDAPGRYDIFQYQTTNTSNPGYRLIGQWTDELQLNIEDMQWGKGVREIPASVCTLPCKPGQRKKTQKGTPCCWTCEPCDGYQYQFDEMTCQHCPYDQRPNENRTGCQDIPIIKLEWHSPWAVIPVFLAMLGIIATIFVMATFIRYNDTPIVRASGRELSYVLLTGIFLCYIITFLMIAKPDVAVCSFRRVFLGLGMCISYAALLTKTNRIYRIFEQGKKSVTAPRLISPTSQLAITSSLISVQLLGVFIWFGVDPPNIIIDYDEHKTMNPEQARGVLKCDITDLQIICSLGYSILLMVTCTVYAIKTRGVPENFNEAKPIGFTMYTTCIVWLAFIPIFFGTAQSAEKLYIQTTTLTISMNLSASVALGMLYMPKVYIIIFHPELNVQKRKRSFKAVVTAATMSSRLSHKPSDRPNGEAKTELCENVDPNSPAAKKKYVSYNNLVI

[6] = test system: Rattus norvegicus; assay: Analgesic activity in fasted Harlan Sprague-Dawley rat assessed as inhibition of formalin-induced paw-licking behaviour in late phase at 3 to 60 mg/kg, po administered 1 hr before formalin challenge measured after 11 to 40 mins; type: functional, organism-based
How it was run: (§1)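 Fasted male Sprague Dawley rats dosed orally (1, 3, 10, 30, 60 mg/kg, n = 8 per group) 1 h before intraplantar injection of 50 µl 5% formalin into right hindpaw. Paw-licking events counted 0–5 min (early) and 11–40 min (late); compared with vehicle, p<0.05.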

[7] = test system: Rattus norvegicus; assay: Analgesic activity in po dosed fasted Harlan Sprague-Dawley rat assessed as inhibition of formalin-induced paw-licking behaviour in late phase administered 1 hr before formalin challenge measured after 11 to 40 mins; type: functional; how it was run: as §1
[8] = molecular target: Metabotropic glutamate receptor 4 (Homo sapiens) (UniProt Q14833); assay: Antagonist activity at mGluR4; type: functional
Sequence of Metabotropic glutamate receptor 4 (Homo sapiens) (Q14833 whole entry): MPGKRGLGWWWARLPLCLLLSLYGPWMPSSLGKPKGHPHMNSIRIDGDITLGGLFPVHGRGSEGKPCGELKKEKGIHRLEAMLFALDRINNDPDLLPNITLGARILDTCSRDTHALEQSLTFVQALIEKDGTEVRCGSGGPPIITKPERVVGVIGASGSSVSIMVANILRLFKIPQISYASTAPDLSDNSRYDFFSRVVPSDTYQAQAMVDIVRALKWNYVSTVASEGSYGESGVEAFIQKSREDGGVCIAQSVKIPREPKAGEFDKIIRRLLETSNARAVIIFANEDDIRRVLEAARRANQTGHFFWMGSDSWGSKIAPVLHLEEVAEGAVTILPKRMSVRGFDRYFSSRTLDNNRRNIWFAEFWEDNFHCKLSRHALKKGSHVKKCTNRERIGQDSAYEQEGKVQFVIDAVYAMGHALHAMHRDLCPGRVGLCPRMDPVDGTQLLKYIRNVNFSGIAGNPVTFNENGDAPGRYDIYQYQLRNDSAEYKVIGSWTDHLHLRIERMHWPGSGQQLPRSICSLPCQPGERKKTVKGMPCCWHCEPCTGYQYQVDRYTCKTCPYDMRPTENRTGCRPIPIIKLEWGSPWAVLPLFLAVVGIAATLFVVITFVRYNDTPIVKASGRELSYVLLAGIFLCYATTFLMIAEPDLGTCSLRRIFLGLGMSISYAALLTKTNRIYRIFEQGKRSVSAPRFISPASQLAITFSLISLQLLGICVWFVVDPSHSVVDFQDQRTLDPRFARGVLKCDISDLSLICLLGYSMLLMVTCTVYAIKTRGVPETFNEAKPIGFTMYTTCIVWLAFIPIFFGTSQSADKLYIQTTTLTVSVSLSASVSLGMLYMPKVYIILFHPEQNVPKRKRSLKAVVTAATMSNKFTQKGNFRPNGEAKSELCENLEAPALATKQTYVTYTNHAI

[9] = test system: Rattus norvegicus; assay: Ex vivo receptor occupancy of mGluR1 in po dosed fasted Sprague-Dawley rat assessed as ratio of drug level in cerebellum to frontal cortex after 20 mins; type: functional
How it was run: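 Fasted Sprague Dawley rats dosed orally (0.3–60 mg/kg; vehicle 1% methyl cellulose), then 1 h later given a 30 µg/kg IV bolus of a competing mGluR1 antagonist tracer. Killed 20 min later; cerebellum and frontal cortex levels measured by mass spectrometry. Occupancy by ratio method (cerebellum normalized to cortex), n = 4 per dose (n = 3 at 10 mg/kg).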

[10] = AUC (0 to 24 hrs) in Sprague-Dawley rat at 10 mg/kg, po; type: ADME, organism-based; set-up: time < 24 hr, dose 10 mg/kg, route oral; conditions: plasma
How it was run: (§2)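 Sprague Dawley rats dosed 3 mg/kg IV (solution in 25 mmol/L phosphate buffer pH 3 with 5% solutol HS15 and 5% pharmasolve) and 10 mg/kg orally (suspension in 1% methylcellulose A400 plus 0.1% antifoam); plasma levels measured over 24 h to derive PK parameters.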

[11] = Elimination half life in Sprague-Dawley rat at 10 mg/kg, po; type: ADME, organism-based; set-up: dose 10 mg/kg, route oral; conditions: in vivo, read-out: beta t1/2 (converted); how it was run: as §2
[12] = Tmax in Sprague-Dawley rat at 10 mg/kg, po; type: ADME, organism-based; set-up: dose 10 mg/kg, route oral; conditions: in vivo; how it was run: as §2
[13] = Oral bioavailability in Sprague-Dawley rat at 10 mg/kg; type: ADME, organism-based; conditions: in vivo; how it was run: as §2
[14] = test system: Rattus norvegicus; assay: Toxicity in fasted Sprague-Dawley rat assessed as deffects in motor impairment at 60 mg/kg, po measured up to 4 hrs by rotorod test; type: organism-based; set-up: dose 60 mg/kg, route oral; conditions: in vivo
How it was run: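 Fasted male Sprague Dawley rats given 60 mg/kg orally or vehicle (n = 8 per group); time on rotorod recorded at 1, 2, 3 and 4 h post-dose after training to 40 s baseline.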

[15] = Elimination half life in Sprague-Dawley rat at 3 mg/kg, iv; type: ADME, organism-based; set-up: dose 3 mg/kg, route intravenous; conditions: in vivo, read-out: beta t1/2 (converted); how it was run: as §2
[16] = Cmax in Sprague-Dawley rat at 10 mg/kg, po; type: ADME, organism-based; set-up: dose 10 mg/kg, route oral; conditions: in vivo; how it was run: as §2
[17] = Clearance in Sprague-Dawley rat at 3 mg/kg, iv and at 10 mg/kg, po; type: ADME, organism-based; conditions: in vivo; how it was run: as §2
[18] = molecular target: Metabotropic glutamate receptor 1 (Rattus norvegicus, UniProt P23385); assay: Antagonist activity at rat mGluR1; type: functional
[19] = Ratio of drug level in brain to plasma in Sprague-Dawley rat; type: ADME; conditions: read-out: BPR
How it was run: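 Rats dosed as in the plasma PK study; brain concentration profiles measured alongside plasma and the brain/plasma ratio taken.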

[20] = Volume of distribution in Sprague-Dawley rat at 3 mg/kg, iv and at 10 mg/kg, po; type: ADME, organism-based; conditions: in vivo; how it was run: as §2

Row | SMILES | IC50 [1] [nM] | IC50 [2] [nM] | other results
1 | COc1ccc(-c2nsc(NC(=O)[C@@H]3C[C@H]3C)c2C)cc1 (racemic) | 32 | – | –
2 | Cc1c(-c2ccccc2)nsc1NC(=O)[C@@H]1C[C@H]1C | 65 | > 12500 | –
3 | Cc1c(-c2ccc(Br)cc2)nsc1NC(=O)[C@@H]1C[C@H]1C | 7 | 730 | –
4 | Cc1c(-c2ccc(O)cc2)nsc1NC(=O)[C@@H]1C[C@H]1C | 138 | > 12500 | –
5 | Cc1c(-c2ccc(F)cc2)nsc1NC(=O)[C@@H]1C[C@H]1C | 100 | > 12500 | –
6 | COc1ccc(-c2nsc(NC(=O)[C@@H]3C[C@H]3C)c2C)cc1F | 7 | 159 | –
7 | COc1ccc(-c2nsc(NC(=O)[C@@H]3C[C@H]3C)c2C)cc1 [listing 1 of 2 here] | – | – | Activity [3]: inactive; Activity [4]: inactive; Activity [5]: inactive; Activity [6]: Active; Activity [7]: Dose-dependent effect; Activity [8]: inactive
8 | Cc1c(-c2ccc(Cl)c(Cl)c2)nsc1NC(=O)[C@@H]1C[C@H]1C | 39 | 6650 | –
9 | Cc1c(-c2ccc(Cl)cc2)nsc1NC(=O)[C@@H]1C[C@H]1C | 9 | 1220 | –
10 | COc1ccc(-c2nsc(NC(=O)[C@H]3C[C@@H]3C)c2C)cc1 | 110 | – | –
11 | Cc1c(-c2ccc(C(C)(F)F)cc2)nsc1NC(=O)[C@@H]1C[C@H]1C | 67 | > 12500 | –
12 | COc1ccc(-c2nsc(NC(=O)[C@@H]3C[C@H]3C)c2C)cc1 [listing 2 of 2 here] | 9 | 158 | ED50 [9]: 3.7 mg/kg; AUC(0-t) at 24 h [10]: 3240 ng·h/mL; half-life [11]: 1.24 h; Tmax [12]: 1 h; bioavailability [13]: 55.5%; Activity [14]: Non-toxic; half-life [15]: 0.41 h; Cmax [16]: 1050 ng/mL; clearance [17]: 35.9 mL/min/kg; IC50 [18]: 0.9 nM; Kp [19]: 0.2; ED50 [7]: 7 mg/kg; Vd [20]: 1.27 L/kg
13 | CCOc1ccc(-c2nsc(NC(=O)[C@@H]3C[C@H]3C)c2C)cc1 | 92 | 19 | –
